Assay [1] is described as follows: (§1) Antiproliferative activity against human MiaPaCa cells after 48 hrs by SRB assay. It is filed as functional. The settings on record: MIA PaCa-2, 48 h. In outline: (§2)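 Sulforhodamine B growth assay run on MIAPACA, MCF-7 and HeLa human cancer lines, with etoposide and podophyllotoxin as positive controls. Potency expressed as GI₅₀.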
Assay [2] has as its system HeLa. The assay can be described thus: Antiproliferative activity against human HeLa cells after 48 hrs by SRB assay. The format is functional. In outline: as §2
The next assay deals with MCF7. The assay can be described thus: Antiproliferative activity against human MCF7 cells after 48 hrs by SRB assay. The format is functional. In outline:
as §2

The target in a further assay is Tubulin (Bos taurus, UniProt Q6B856+Q862L2+Q862F3). The assay can be described thus: Inhibition of bovine brain tubulin polymerization measured for 1 hr at 1 min intervals by fluorescence assay.
Assay [3] has as its system HeLa. Description: Cell cycle arrest in human HeLa cells assessed as accumulation of cells at G2/M phase at 5 uM after 24 hrs by FACS analysis (Rvb =33.25 %). The format is functional.
The target in assay [4] is T1, Tubulin (Homo sapiens) (UniProt P68371+Q9H4B7+P0DPH7+P68366+Q13509+Q71U36+P04350+Q3ZCM7+P07437+P68363+Q9BQE3+Q6PEY2+Q13885+Q9BVA1+Q9BUF5). The assay can be described thus: Induction of tubulin polymerization in human HeLa cells assessed as increase of tubulin polymerized fraction at 5 uM after 24 hrs by immunoblot analysis. The format is cell-based. In outline:
(§3)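 HeLa cells treated at 5 µM for 24 h, then permeabilized. Soluble and polymerized tubulin fractions collected separately and analysed by immunoblotting, with DMSO-treated cells as control.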

The test system of a further assay is MiaPaCa. The description is as §1. It is filed as functional. In outline:
as §2

The test system of assay [5] is HeLa. Description: Disruption of microtubule network in human HeLa cells at 5 uM after 24 hrs by immunohistochemistry. It is filed as cell-based. In outline:
(§4)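 HeLa cells exposed to 5 µM for 24 h, then fixed and stained with anti-tubulin antibody, with DAPI counterstain. Merged tubulin/DAPI fluorescence images examined for microtubule network and nuclear condensation.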

Assay [6] relates to HeLa. The assay can be described thus: Mitotic arrest in human HeLa cells assessed as cell rounding at 5 uM after 24 hrs by immunohistochemistry. It is filed as functional, cell-based. In outline: as §4
The target of assay [7] is T1, Tubulin (Homo sapiens). Description: Inhibition of tubulin polymerization in human HeLa cells assessed as increase of tubulin soluble fraction at 5 uM after 24 hrs by immunoblot analysis. The format is cell-based. In outline: as §3

Activity calls are given as the source filed them. No cut-off for these calls is given here. A value given as a limit tells only on which side of the number the result lay.

For `COc1cc([C@@H]2c3cc4c(cc3[C@@H](O[C@@H]3O[C@@H]5CO[C@@H](C)O[C@H]5[C@H](O)[C@H]3O)[C@H]3COC(=O)[C@H]23)OCO4)cc(OC)c1O` [ETOPOSIDE], the GI50 in assay [1] was 1300 nM; with HeLa [2], 640 nM; in the assay with MCF7 (MCF7, 48 h), 250 nM.

Take `COc1ccc(C2C3=C(COC3=O)Nc3c2c2cccnc2c2ncccc32)c(O)c1` (stereo not given): the GI50 in assay [1] was determined as 9800 nM; in the assay with HeLa [2] it was 7000 nM; with MCF7 (MCF7, 48 h), 9700 nM.

With `COc1ccc(C2C3=C(COC3=O)Nc3c2c2cccnc2c2ncccc32)cc1OC` (stereo not given), the GI50 was 5900 nM in [1]; 40 nM in the assay on HeLa [2]; 4600 nM with MCF7 (MCF7, 48 h).

In the case of `COc1ccc(C2C3=C(COC3=O)Nc3c2c2cccnc2c2ncccc32)cc1` (stereo not given), the GI50 is 3400 nM in [1]; 4200 nM with HeLa [2]; 4600 nM in the assay on MCF7 (MCF7, 48 h).

The molecule `COc1ccc(OC)c(C2C3=C(COC3=O)Nc3c2c2cccnc2c2ncccc32)c1` (stereo not given) displayed an IC50 against Tubulin of 2000 nM. Besides, the GI50 in assay [1] is 100 nM; in the assay with HeLa [2] it was under 10 nM; in the assay with MCF7 (MCF7, 48 h), 8400 nM. For the same molecule, the Activity with HeLa [3] was found to be 73.77%.

In the case of `O=C1OCC2=C1C(c1ccc(O)c(Cl)c1)c1c(c3cccnc3c3ncccc13)N2` (stereo not given), the GI50 was 900 nM in assay [1]; 300 nM in the assay on HeLa [2]; 7700 nM in the assay with MCF7 (MCF7, 48 h).

Turning to `COc1cc(C2C3=C(COC3=O)Nc3c2c2cccnc2c2ncccc32)cc(OC)c1O` (stereo not given), the GI50 came to 100 nM in [1]; 1700 nM in the assay with HeLa [2]; 2100 nM with MCF7 (MCF7, 48 h).

With `O=C1OCC2=C1C(c1cc(Br)ccc1O)c1c(c3cccnc3c3ncccc13)N2` (stereo not given), the GI50 in [1] is 5400 nM; in the assay with HeLa [2] it was 1760 nM; in the assay on MCF7 (MCF7, 48 h), 9200 nM.

For the molecule `CC(=O)O[C@H]1C(=O)[C@@]2(C)[C@H]([C@H](OC(=O)c3ccccc3)[C@]3(O)C[C@H](OC(=O)[C@H](O)[C@@H](NC(=O)c4ccccc4)c4ccccc4)C(C)=C1C3(C)C)[C@]1(OC(C)=O)CO[C@@H]1C[C@@H]2O`, the result on Tubulin (Homo sapiens) [4] was Active.

`Cc1ccc(O)c(C2C3=C(COC3=O)Nc3c2c2cccnc2c2ncccc32)c1` (stereo not given): the figures for the GI50 (in assay [1]; in the assay on HeLa [2]) were 1900 nM and 600 nM, respectively. Moreover, in the assay with MCF7, the GI50 entry is “inactive”.

In the case of `COc1ccc(C2C3=C(COC3=O)Nc3c2c2cccnc2c2ncccc32)cc1F` (stereo not given), the GI50 turned out to be 1200 nM in assay [1]; 800 nM with HeLa [2]; 6400 nM in the assay with MCF7 (MCF7, 48 h).

In the case of `O=C1OCC2=C1C(c1ccc(F)cc1)c1c(c3cccnc3c3ncccc13)N2` (stereo not given), the GI50 entry with MiaPaCa and in the assay on MCF7 was “inactive” each time. In the assay on HeLa [2], this molecule returned a GI50 of 150 nM.

With `COc1ccc(F)c(C2C3=C(COC3=O)Nc3c2c2cccnc2c2ncccc32)c1` (stereo not given), at Tubulin, the IC50 turned out to be 830 nM. Further, the GI50 in assay [1] was 20 nM; in the assay with HeLa [2], under 10 nM; with MCF7 (MCF7, 48 h) it was 10 nM. Also, the result with HeLa [5] and with HeLa [6] was Active. At Tubulin (Homo sapiens) [7], the inhibition entry was “Active”. In addition, the Activity in the assay on HeLa [3] was determined as 82.04%.

Consider `O=C1OCC2=C1C(c1ccc(O)c(Br)c1)c1c(c3cccnc3c3ncccc13)N2` (stereo not given), for which the GI50 was 2000 nM in [1]; under 10 nM with HeLa [2]; 7600 nM with MCF7 (MCF7, 48 h).

For the molecule `O=C1OCC2=C1C(c1cc(Cl)ccc1O)c1c(c3cccnc3c3ncccc13)N2` (stereo not given), the GI50 result in the assay on MiaPaCa and in the assay with MCF7 was “inactive” throughout. For the same molecule, in the assay on HeLa [2], it took 300 nM to inhibit growth by half (GI50).

For `O=C1OCC2=C1C(c1ccc(C(F)(F)F)cc1)c1c(c3cccnc3c3ncccc13)N2` (stereo not given), the GI50 in [1] came out at 700 nM; in the assay on HeLa [2] it was 2600 nM; in the assay on MCF7 (MCF7, 48 h), 60 nM.

In the case of `O=C1OCC2=C1C(c1cc(F)c(F)c(F)c1)c1c(c3cccnc3c3ncccc13)N2` (stereo not given), the GI50 entry in the assay on MiaPaCa and with MCF7 was “inactive” each time. Further, it took 2500 nM to inhibit growth in the assay with HeLa [2] by half (GI50).

In the case of `COc1ccc(C2C3=C(COC3=O)Nc3c2c2cccnc2c2ncccc32)c(OC)c1OC` (stereo not given), the GI50 in assay [1] was found to be 3700 nM; with HeLa [2] it was 160 nM; with MCF7 (MCF7, 48 h) it was 8200 nM.

In [1], `O=C1OCC2=C1C(c1cccc(Cl)c1)c1c(c3cccnc3c3ncccc13)N2` (stereo not given) showed a GI50 of 13600 nM. Besides, the GI50 entry with HeLa [2] and with MCF7 was “inactive” in each case.

As to `O=C1OCC2=C1C(c1ccc(F)c(F)c1)c1c(c3cccnc3c3ncccc13)N2` (stereo not given), the IC50 against Tubulin was 920 nM. Also, the GI50 in assay [1] is 500 nM; in the assay on HeLa [2], 30 nM; with MCF7 (MCF7, 48 h), under 10 nM. Also, the outcome in the assay on HeLa [5] and in the assay with HeLa [6] was Active. Further, the inhibition result at Tubulin (Homo sapiens) [7] was “Active”. Also, in the assay with HeLa [3], the Activity worked out at 76.44%.

As to `Cc1cccc(C2C3=C(COC3=O)Nc3c2c2cccnc2c2ncccc32)c1O` (stereo not given), the GI50 was found to be 500 nM in assay [1]; 200 nM with HeLa [2]; 10300 nM in the assay on MCF7 (MCF7, 48 h).

Turning to `COc1cc(C2C3=C(COC3=O)Nc3c2c2cccnc2c2ncccc32)cc(OC)c1OC` (stereo not given), the GI50 is 2800 nM in [1]; 100 nM in the assay on HeLa [2]; 1700 nM in the assay on MCF7 (MCF7, 48 h).

For the molecule `COc1cc([C@@H]2c3cc4c(cc3[C@H](O)[C@H]3COC(=O)[C@H]23)OCO4)cc(OC)c1OC` [PODOFILOX], the GI50 came to 500 nM in assay [1]; 710 nM in the assay on HeLa [2]; 230 nM in the assay on MCF7 (MCF7, 48 h). In addition, the inhibition entry at Tubulin (Homo sapiens) [7] was “Active”.

These data come from ChEMBL document CHEMBL3352779, “Synthesis and biological evaluation of 4-aza-2,3-dihydropyridophenanthrolines as tubulin polymerization inhibitors” (Bioorg Med Chem Lett, 2014).
